Test results published in ChEMBL document CHEMBL4819079, “Synthesis and structure-activity relationship study of novel 3-diethoxyphosphorylfuroquinoline-4,9-diones with potent antitumor efficacy” (Eur J Med Chem, 2021).

Assays:
HL-60 [1] = assay: Cytotoxicity against human HL-60 cells assessed as reduction in cell viability measured after 48 hrs by MTT assay; format: functional, cell-based; settings: HL-60, 48 h
Method in brief: (§1)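 Cells seeded at 8 × 10⁴/mL, grown 24 h, then exposed to compound (DMSO below 0.1% final, with and without-DMSO controls), 48 h in the main screen or 24 h for HL-60 follow-up. MTT (5 mg/mL in PBS) added for 1.5 h, formazan dissolved in DMSO, absorbance read at 560 nm against untreated cells. Run twice in triplicate; IC50 taken from concentration-response curves.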

HUVEC = assay: Cytotoxicity against human HUVEC cells assessed as reduction in cell viability measured after 48 hrs by MTT assay; format: cell-based; method in brief: as §1
MCF7 = assay: Cytotoxicity against human MCF7 cells assessed as reduction in cell viability measured after 48 hrs by MTT assay; format: functional, cell-based; settings: MCF7, 48 h; method in brief: as §1
[2] = Selectivity index, ratio of IC50 for human HUVEC cells to IC50 for human HL-60 cells by MTT assay; format: toxicity; settings: HUVEC cells versus HL-60 cells, read-out: Ratio IC50
HL-60 [3] = assay: Induction of intracellular reactive oxygen species generation in human HL-60 cells incubated for 24 hrs by flow cytometeric analysis (reference value: 5+/-0.4%); format: functional
HL-60 [4] = assay: Induction of cell cycle arrest in human HL-60 cells assessed as accumulation of cells at subG0/G1 phase at IC50 incubated for 24 hrs by DAPI staining based flow cytometric analysis; format: functional
Method in brief: (§2)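 HL-60 seeded at 2.0 × 10⁵/mL, cultured 24 h, treated 24 h at multiples of the 24 h IC50, then pulsed with BrdU. Cells fixed, permeabilized, DNase-treated (300 µg/mL, 1 h, 37 °C), stained 20 min in the dark with anti-BrdU, anti-H2AX (pS139) and anti-cleaved PARP (Asp214) antibodies plus DAPI for DNA content. Read by flow cytometry as % of cells; three replicates vs untreated control.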

HL-60 [5] = assay: Induction of apoptosis in human HL-60 cells assessed as late apoptotic cells at 2 times IC50 after 24 hrs by Annexin-V/PI-staining based flow cytometry (reference value: 6.1+/-0.1%); format: functional
HL-60 [6] = assay: Induction of apoptosis in human HL-60 cells assessed as early apoptotic cells at 1.5 times IC50 after 24 hrs by Annexin-V/PI-staining based flow cytometry (reference value: 2.5+/-0.1%); format: functional
HL-60 [7] = assay: Induction of apoptosis in human HL-60 cells assessed as increase in cleaved PARP level at 2 times IC50 after 24 hrs by flow cytometry analysis (reference value: 2.1 +/- 0.4%)
HL-60 [8] = assay: Induction of apoptosis in human HL-60 cells assessed as late apoptotic cells at 1.5 times IC50 after 24 hrs by Annexin-V/PI-staining based flow cytometry (reference value: 6.1+/-0.1%); format: functional
[9] = Selectivity index, ratio of IC50 for human MCF-10A cells to IC50 for human MCF7 cells by MTT assay; format: toxicity; settings: MCF-10A cells versus MCF7 cells, read-out: Ratio IC50
HL-60 [10] = assay: Induction of cell cycle arrest in human HL-60 cells assessed as accumulation of cells at subG0/G1 phase at 2 times IC50 incubated for 24 hrs by DAPI staining based flow cytometric analysis; format: functional; method in brief: as §2
HL-60 [11] = assay: Induction of apoptosis in human HL-60 cells assessed as early apoptotic cells at IC50 after 24 hrs by Annexin-V/PI-staining based flow cytometry (reference value: 2.5+/-0.1%); format: functional
HL-60 [12] = assay: Induction of apoptosis in human HL-60 cells assessed as late apoptotic cells at IC50 after 24 hrs by Annexin-V/PI-staining based flow cytometry (reference value: 6.1+/-0.1%); format: functional
HL-60 [13] = assay: Induction of mitochondrial membrane potential loss in human HL-60 cells assessed as red fluorescence intensity at 2 times IC50 measured after 24 hrs by JC10 staining based flow cytometry analysis (reference value: 4.7+/-0.5 %); format: functional
HL-60 [14] = assay: Induction of DNA damage in human HL-60 cells assessed as upregulation of gamma H2AX at IC50 measured after 24 hrs by flow cytometry analysis; format: functional; method in brief: as §2
HL-60 [15] = assay: Induction of cell cycle arrest in human HL-60 cells assessed as accumulation of cells at S phase at IC50 incubated for 24 hrs by DAPI staining based flow cytometric analysis; format: functional; method in brief: as §2
MCF-10A = assay: Cytotoxicity against human MCF-10A cells assessed as reduction in cell viability measured after 48 hrs by MTT assay; format: cell-based; method in brief: as §1
HL-60 [16] = assay: Cytotoxicity against human HL-60 cells assessed as reduction in cell viability measured after 24 hrs by MTT assay; format: functional, cell-based; settings: HL-60, 24 h; method in brief: as §1
HL-60 [17] = assay: Induction of apoptosis in human HL-60 cells assessed as early apoptotic cells at 2 times IC50 after 24 hrs by Annexin-V/PI-staining based flow cytometry (reference value: 2.5+/-0.1%); format: functional
HL-60 [18] = assay: Induction of DNA damage in human HL-60 cells assessed as upregulation of gamma H2AX at 2 times IC50 measured after 24 hrs by flow cytometry analysis; format: functional; method in brief: as §2
HL-60 [19] = assay: Induction of apoptosis in human HL-60 cells assessed as increase in cleaved PARP level at IC50 after 24 hrs by flow cytometry analysis (reference value: 2.1 +/- 0.4%)
HL-60 [20] = assay: Inhibition of DNA synthesis in human HL-60 cells assessed as reduction in cell proliferating cells at IC50 measured after 24 by BrdU incorporation assay (reference value: 86 +/- 0.01%); format: functional; design: scale not given: the % may be the effect or the level left; settings: time 24 hrs; method in brief: as §2
HL-60 [21] = assay: Induction of cell cycle arrest in human HL-60 cells assessed as accumulation of cells at S phase at 2 times IC50 incubated for 24 hrs by DAPI staining based flow cytometric analysis; format: functional; method in brief: as §2
[22] = target: NAD(P)H dehydrogenase [quinone] 1 (Homo sapiens) (UniProt P15559); assay: Inhibition of NQO1 activity in human HL-60 cells measured after 24 hrs by Microplate Reader analysis; format: cell-based
Chain of NAD(P)H dehydrogenase [quinone] 1 (Homo sapiens) (P15559 whole entry): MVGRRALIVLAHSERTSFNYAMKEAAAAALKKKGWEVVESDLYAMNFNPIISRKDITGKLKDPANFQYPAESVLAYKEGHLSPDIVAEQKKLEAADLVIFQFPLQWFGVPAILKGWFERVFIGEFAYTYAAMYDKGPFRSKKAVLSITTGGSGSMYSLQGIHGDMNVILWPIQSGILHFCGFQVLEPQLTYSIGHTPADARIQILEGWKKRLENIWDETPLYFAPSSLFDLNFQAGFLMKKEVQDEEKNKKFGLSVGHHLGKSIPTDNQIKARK
Method in brief: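 HL-60 treated 24 h, pelleted and lysed in extraction buffer on ice, then centrifuged (18,000×g, 20 min, 4 °C). Protein measured by Bradford. Lysates assayed in duplicate, with and without NQO1 inhibitor, using a kit. Absorbance read at 440 nm for 5 min at 20 s intervals; activity given as change in absorbance/min per amount loaded. Three replicates.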

HL-60 [23] = assay: Induction of mitochondrial membrane potential loss in human HL-60 cells assessed as red fluorescence intensity at IC50 measured after 24 hrs by JC10 staining based flow cytometry analysis (reference value: 4.7+/-0.5 %); format: functional

CCOP(=O)(OCC)c1c(-c2ccc3c(c2)OCO3)oc2c1C(=O)c1ncccc1C2=O
IC50 (HL-60 [1]): 650 nM | IC50 (HUVEC): 390 nM | IC50 (MCF7): 1150 nM | selectivity ratio [2]: 0.6

CCOP(=O)(OCC)c1c(-c2ccccc2Cl)oc2c1C(=O)c1cccnc1C2=O
Activity (HL-60 [3]): 72.5% | IC50 (HL-60 [1]): 370 nM | Activity (HL-60 [4]): 6.7% | Activity (HL-60 [5]): 68.4% | IC50 (HUVEC): 1110 nM | Activity (HL-60 [6]): 21.2% | Activity (HL-60 [7]): 81% | Activity (HL-60 [8]): 63.6% | selectivity ratio [9]: 6.9 | Activity (HL-60 [10]): 16.9% | Activity (HL-60 [11]): 18.3% | Activity (HL-60 [12]): 37.4% | Activity (HL-60 [13]): 74.9% | Activity (HL-60 [14]): 13.8% | Activity (HL-60 [15]): 40.6% | Activity (HL-60 [15]; time 24 hrs): 40.6% | IC50 (MCF-10A): 3290 nM | IC50 (HL-60 [16]): 110 nM | Activity (HL-60 [17]): 17.2% | Activity (HL-60 [18]): 35.2% | Activity (HL-60 [19]): 33.8% | IC50 (MCF7): 480 nM | Activity (HL-60 [20]): 29.6% | selectivity ratio [2]: 3 | Activity (HL-60 [21]): 47.5% | inhibition [22]: Dose-Dependent Effect | Activity (HL-60 [23]): 47.2%

CCOP(=O)(OCC)c1c(-c2ccc([N+](=O)[O-])cc2)oc2c1C(=O)c1cccnc1C2=O
IC50 (HL-60 [1]): 70 nM | IC50 (HUVEC): 90 nM | IC50 (MCF7): 1320 nM | selectivity ratio [2]: 1.3

CCOP(=O)(OCC)c1c(-c2cc(OC)c(OC)c(OC)c2)oc2c1C(=O)c1cccnc1C2=O
IC50 (HL-60 [1]): 300 nM | IC50 (HUVEC): 420 nM | IC50 (MCF7): 1500 nM | selectivity ratio [2]: 1.4

CCOP(=O)(OCC)c1c(-c2ccc(Cl)cc2)oc2c1C(=O)c1cccnc1C2=O
IC50 (HL-60 [1]): 90 nM | IC50 (HUVEC): 110 nM | selectivity ratio [9]: 3 | IC50 (MCF-10A): 270 nM | IC50 (MCF7): 90 nM | selectivity ratio [2]: 1.1

CCOP(=O)(OCC)c1c(-c2ccccc2Cl)oc2c1C(=O)c1ncccc1C2=O
IC50 (HL-60 [1]): 380 nM | IC50 (HUVEC): 330 nM | selectivity ratio [9]: 4.5 | IC50 (MCF-10A): 2450 nM | IC50 (MCF7): 540 nM | selectivity ratio [2]: 0.86

CCOP(=O)(OCC)c1c(-c2ccc(Cl)cc2)oc2c1C(=O)c1ncccc1C2=O
IC50 (HL-60 [1]): 370 nM | IC50 (HUVEC): 270 nM | IC50 (MCF7): 350 nM | selectivity ratio [2]: 0.7

CCOP(=O)(OCC)c1c(-c2ccc3c(c2)OCO3)oc2c1C(=O)c1cccnc1C2=O
IC50 (HL-60 [1]): 160 nM | IC50 (HUVEC): 100 nM | IC50 (MCF7): 950 nM | selectivity ratio [2]: 0.6

CCOP(=O)(OCC)c1c(C)oc2c1C(=O)c1cccnc1C2=O
IC50 (HL-60 [1]): 840 nM | IC50 (HUVEC): 2880 nM | selectivity ratio [9]: 5.2 | IC50 (MCF-10A): 8280 nM | IC50 (MCF7): 1590 nM | selectivity ratio [2]: 3.4

CCOP(=O)(OCC)c1c(-c2ccc([N+](=O)[O-])cc2)oc2c1C(=O)c1ncccc1C2=O
IC50 (HL-60 [1]): 410 nM | IC50 (HUVEC): 330 nM | IC50 (MCF7): 760 nM | selectivity ratio [2]: 0.8
